Laboratory results taken from ChEMBL document CHEMBL1158529, “Synthesis and biological evaluation of novel C5 halogen-functionalized S-DABO as potent HIV-1 non-nucleoside reverse transcriptase inhibitors” (Bioorg Med Chem, 2010).
Calls of active or inactive are those of the source. No cut-off for these calls is given here.

Legend:
[1] = molecular target: Human immunodeficiency virus type 1 reverse transcriptase (Human immunodeficiency virus 1, UniProt Q72547); assay: Inhibition of HIV1 reverse transcriptase by ELISA
Outline: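 HIV-1 reverse transcriptase activity measured with a poly(rA)/oligo(dT)15 homopolymer template and read by HIV antigen-detection ELISA.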

[2] = molecular target: Human immunodeficiency virus type 1 reverse transcriptase (Human immunodeficiency virus 1) (UniProt Q72547); assay: Inhibition of HIV1 reverse transcriptase up to 100 uM by ELISA
Outline: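 RT assay on a poly(rA)/oligo(dT)15 homopolymer template with HIV antigen-detection ELISA read-out. Compounds were tested for loss of RT activity at concentrations up to 100 µM. Values are means of three separate experiments, with triplicate variation under 15%.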

[3] = molecular target: Human immunodeficiency virus type 1 reverse transcriptase (Human immunodeficiency virus 1) (UniProt Q72547); assay: Ratio of nevirapine IC50 to compound IC50 for HIV1 reverse transcriptase
[4] = molecular target: Human immunodeficiency virus type 1 reverse transcriptase (Human immunodeficiency virus 1) (UniProt Q72547); assay: Ratio of compound IC50 to 5a3 IC50 for HIV1 reverse transcriptase

SMILES	IC50 [1]	also measured
Cc1cccc(CSc2nc(Cc3ccccc3)c(Br)c(=O)[nH]2)c1	26.7 µM	
Cc1ccccc1CSc1nc(Cc2ccccc2)c(Br)c(=O)[nH]1	24.9 µM	
O=c1cc(Cc2ccccc2)nc(SCc2ccccc2)[nH]1		inhibition [2]: inactive
C=CCSc1nc(Cc2ccccc2)cc(=O)[nH]1	> 100 µM	
CCOCn1c(Cc2ccccc2)c(C(C)C)c(=O)[nH]c1=O [EMIVIRINE]	0.15 µM	
Cc1c(Cc2ccccc2)nc(SCc2ccc3ccccc3c2)[nH]c1=O		inhibition [2]: inactive
Cc1c(Cc2ccccc2)nc(SCc2ccccc2)[nH]c1=O		inhibition [2]: inactive
Cc1cccc(CSc2nc(Cc3ccccc3)c(C)c(=O)[nH]2)c1		inhibition [2]: inactive
CC(Sc1nc(Cc2ccccc2)cc(=O)[nH]1)c1ccccc1 (centres undefined)	> 100 µM	
C=CCSc1nc(Cc2ccccc2)c(C)c(=O)[nH]1		inhibition [2]: inactive
CC(C)(C)c1ccc(CSc2nc(Cc3ccccc3)cc(=O)[nH]2)cc1		inhibition [2]: inactive
CCOCSc1nc(Cc2ccccc2)c(C)c(=O)[nH]1	51.7 µM	
O=c1[nH]c(SCCc2ccccc2)nc(Cc2ccccc2)c1I	2.4 µM	
O=c1[nH]c(SCc2ccc3ccccc3c2)nc(Cc2ccccc2)c1I	2.04 µM	
COc1cccc(CSc2nc(Cc3ccccc3)c(I)c(=O)[nH]2)c1	8.29 µM	
CC(C)(C)c1ccc(CSc2nc(Cc3ccccc3)c(I)c(=O)[nH]2)cc1	5.62 µM	
Cc1cccc(CSc2nc(Cc3ccccc3)c(I)c(=O)[nH]2)c1	3.03 µM	
Cc1c(Cc2ccccc2)nc(SCc2ccc(C(C)(C)C)cc2)[nH]c1=O		inhibition [2]: inactive
O=c1[nH]c(SCc2ccc3ccccc3c2)nc(Cc2ccccc2)c1Br	12.3 µM	
O=c1cc(Cc2ccccc2)nc(SCc2ccc3ccccc3c2)[nH]1		inhibition [2]: inactive
O=c1cc(Cc2ccccc2)nc(SCOCc2ccccc2)[nH]1	12.1 µM	
Cc1c(Cc2ccccc2)nc(SC(C)c2ccccc2)[nH]c1=O (centres undefined)	> 100 µM	
Cc1cccc(CSc2nc(Cc3ccccc3)cc(=O)[nH]2)c1	91.1 µM	
CCOCSc1nc(Cc2ccccc2)cc(=O)[nH]1	> 100 µM	

More lines, main results first:

IC50 [1]	SMILES	also measured
90.8 µM	COc1cccc(CSc2nc(Cc3ccccc3)cc(=O)[nH]2)c1	
17.4 µM	O=c1cc(Cc2ccccc2)nc(SCCc2ccccc2)[nH]1	
13.9 µM	O=c1[nH]c(SCCc2ccccc2)nc(Cc2ccccc2)c1Br	
10.1 µM	O=c1[nH]c(SCc2ccccc2)nc(Cc2ccccc2)c1I	
> 100 µM	Cc1ccccc1CSc1nc(Cc2ccccc2)c(C)c(=O)[nH]1	
19 µM	Cc1c(Cc2ccccc2)nc(SCOCc2ccccc2)[nH]c1=O	
0.18 µM	O=c1[nH]c(SCCCc2ccccc2)nc(Cc2ccccc2)c1I	Ratio IC50 [3]: 23
47.7 µM	Cc1ccccc1CSc1nc(Cc2ccccc2)cc(=O)[nH]1	
8.17 µM	O=c1cc(Cc2ccccc2)nc(SCCCc2ccccc2)[nH]1	Ratio IC50 [4]: 45
4.16 µM	Cc1ccccc1CSc1nc(Cc2ccccc2)c(I)c(=O)[nH]1	
48.7 µM	COc1cccc(CSc2nc(Cc3ccccc3)c(C)c(=O)[nH]2)c1	
59.6 µM	Cc1c(Cc2ccccc2)nc(SCCc2ccccc2)[nH]c1=O	
2.93 µM	Cc1c(Cc2ccccc2)nc(SCCCc2ccccc2)[nH]c1=O	
